Data as given in ChEMBL document CHEMBL1687781, “Comparative biochemical and computational study of the role of naturally occurring mutations at Ambler positions 104 and 170 in GES β-lactamases” (Antimicrob Agents Chemother, 2010).
Values after ≈ are worked out from the molar mass of the structure shown.

system: not listed separately; experiment: Activity of Beta-lactamase GES-1 E104, G170 mutant
Method in brief: (§1)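 Purified GES enzymes, released by mild sonication in 20 mM Tris pH 8.0, then Q-Sepharose and S-Sepharose chromatography, >95% pure by SDS-PAGE, in 50 mM KPi pH 7.6. Protein measured by Bradford. β-Lactam substrates hydrolysed at various concentrations, 25°C, in 50 mM NaCl, 50 mM MOPS pH 7.0.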

SMILES | Km [µM] | kcat [s⁻¹]
CO/N=C(\C(=O)N[C@@H]1C(=O)N2C(C(=O)O)=C(COC(C)=O)CS[C@H]12)c1csc(N)n1 [CEFOTAXIME] | 152 | 56.8
CC1(C)S[C@@H]2[C@H](NC(=O)Cc3ccccc3)C(=O)N2[C@H]1C(=O)O | 120 | 30.5
CC(C)(O/N=C(\C(=O)N[C@@H]1C(=O)N2C(C(=O)[O-])=C(C[n+]3ccccc3)CS[C@H]12)c1csc(N)n1)C(=O)O [CEFTAZIDIME] | 137 | 10.5

system: not listed separately; experiment: Activity of Beta-lactamase GES-7 K104, G170 mutant; method in brief: as §1

SMILES | Km [µM] | kcat [s⁻¹]
CO/N=C(\C(=O)N[C@@H]1C(=O)N2C(C(=O)O)=C(COC(C)=O)CS[C@H]12)c1csc(N)n1 [CEFOTAXIME] | 81.6 | 31.4
CC1(C)S[C@@H]2[C@H](NC(=O)Cc3ccccc3)C(=O)N2[C@H]1C(=O)O | 39 | 14.2
CC(C)(O/N=C(\C(=O)N[C@@H]1C(=O)N2C(C(=O)[O-])=C(C[n+]3ccccc3)CS[C@H]12)c1csc(N)n1)C(=O)O [CEFTAZIDIME] | 69.2 | 132

system: not listed separately; experiment: Activity of Beta-lactamase GES-2 E104, N170 mutant; method in brief: as §1

SMILES | Km [µM] | kcat [s⁻¹]
CO/N=C(\C(=O)N[C@@H]1C(=O)N2C(C(=O)O)=C(COC(C)=O)CS[C@H]12)c1csc(N)n1 [CEFOTAXIME] | 261 | 37.2
CC1(C)S[C@@H]2[C@H](NC(=O)Cc3ccccc3)C(=O)N2[C@H]1C(=O)O | 87.6 | 5.75
CC(C)(O/N=C(\C(=O)N[C@@H]1C(=O)N2C(C(=O)[O-])=C(C[n+]3ccccc3)CS[C@H]12)c1csc(N)n1)C(=O)O [CEFTAZIDIME] | 98.2 | 0.21

system: not listed separately; experiment: Activity of Beta-lactamase GES-5 E104, S170 mutant; method in brief: as §1

SMILES | Km [µM] | kcat [s⁻¹]
CO/N=C(\C(=O)N[C@@H]1C(=O)N2C(C(=O)O)=C(COC(C)=O)CS[C@H]12)c1csc(N)n1 [CEFOTAXIME] | 133 | 3.55
CC1(C)S[C@@H]2[C@H](NC(=O)Cc3ccccc3)C(=O)N2[C@H]1C(=O)O | 88.9 | 28.6
CC(C)(O/N=C(\C(=O)N[C@@H]1C(=O)N2C(C(=O)[O-])=C(C[n+]3ccccc3)CS[C@H]12)c1csc(N)n1)C(=O)O [CEFTAZIDIME] | 135 | 0.24

system: not listed separately; experiment: Activity of Beta-lactamase GES-6 K104, S170 mutant; method in brief: as §1

SMILES | Km [µM] | kcat [s⁻¹]
CO/N=C(\C(=O)N[C@@H]1C(=O)N2C(C(=O)O)=C(COC(C)=O)CS[C@H]12)c1csc(N)n1 [CEFOTAXIME] | 95.6 | 5.1
CC1(C)S[C@@H]2[C@H](NC(=O)Cc3ccccc3)C(=O)N2[C@H]1C(=O)O | 64.2 | 27.2
CC(C)(O/N=C(\C(=O)N[C@@H]1C(=O)N2C(C(=O)[O-])=C(C[n+]3ccccc3)CS[C@H]12)c1csc(N)n1)C(=O)O [CEFTAZIDIME] | 149 | 9.3

system: not listed separately; experiment: Activity of Beta-lactamase GES-13 K104, N170 mutant; method in brief: as §1

SMILES | Km [µM] | kcat [s⁻¹]
CO/N=C(\C(=O)N[C@@H]1C(=O)N2C(C(=O)O)=C(COC(C)=O)CS[C@H]12)c1csc(N)n1 [CEFOTAXIME] | 63.4 | 69
CC1(C)S[C@@H]2[C@H](NC(=O)Cc3ccccc3)C(=O)N2[C@H]1C(=O)O | 139 | 13.5
CC(C)(O/N=C(\C(=O)N[C@@H]1C(=O)N2C(C(=O)[O-])=C(C[n+]3ccccc3)CS[C@H]12)c1csc(N)n1)C(=O)O [CEFTAZIDIME] | 229 | 30.4

system: not listed separately; experiment: Ratio of Kcat to Km for Beta-lactamase GES-1 E104, G170 mutant; method in brief: as §1

SMILES | kcat/Km [M⁻¹ s⁻¹]
CO/N=C(\C(=O)N[C@@H]1C(=O)N2C(C(=O)O)=C(COC(C)=O)CS[C@H]12)c1csc(N)n1 [CEFOTAXIME] | 370000
CC1(C)S[C@@H]2[C@H](NC(=O)Cc3ccccc3)C(=O)N2[C@H]1C(=O)O | 260000
CC(C)(O/N=C(\C(=O)N[C@@H]1C(=O)N2C(C(=O)[O-])=C(C[n+]3ccccc3)CS[C@H]12)c1csc(N)n1)C(=O)O [CEFTAZIDIME] | 77000

system: not listed separately; experiment: Ratio of Kcat to Km for Beta-lactamase GES-7 K104, G170 mutant; method in brief: as §1

SMILES | kcat/Km [M⁻¹ s⁻¹]
CO/N=C(\C(=O)N[C@@H]1C(=O)N2C(C(=O)O)=C(COC(C)=O)CS[C@H]12)c1csc(N)n1 [CEFOTAXIME] | 380000
CC1(C)S[C@@H]2[C@H](NC(=O)Cc3ccccc3)C(=O)N2[C@H]1C(=O)O | 360000
CC(C)(O/N=C(\C(=O)N[C@@H]1C(=O)N2C(C(=O)[O-])=C(C[n+]3ccccc3)CS[C@H]12)c1csc(N)n1)C(=O)O [CEFTAZIDIME] | 1.9e+06

system: not listed separately; experiment: Ratio of Kcat to Km for Beta-lactamase GES-2 E104, N170 mutant; method in brief: as §1

SMILES | kcat/Km [M⁻¹ s⁻¹]
CO/N=C(\C(=O)N[C@@H]1C(=O)N2C(C(=O)O)=C(COC(C)=O)CS[C@H]12)c1csc(N)n1 [CEFOTAXIME] | 140000
CC1(C)S[C@@H]2[C@H](NC(=O)Cc3ccccc3)C(=O)N2[C@H]1C(=O)O | 70000
CC(C)(O/N=C(\C(=O)N[C@@H]1C(=O)N2C(C(=O)[O-])=C(C[n+]3ccccc3)CS[C@H]12)c1csc(N)n1)C(=O)O [CEFTAZIDIME] | 2000

system: not listed separately; experiment: Ratio of Kcat to Km for Beta-lactamase GES-5 E104, S170 mutant; method in brief: as §1

SMILES | kcat/Km [M⁻¹ s⁻¹]
CO/N=C(\C(=O)N[C@@H]1C(=O)N2C(C(=O)O)=C(COC(C)=O)CS[C@H]12)c1csc(N)n1 [CEFOTAXIME] | 30000
CC1(C)S[C@@H]2[C@H](NC(=O)Cc3ccccc3)C(=O)N2[C@H]1C(=O)O | 320000
CC(C)(O/N=C(\C(=O)N[C@@H]1C(=O)N2C(C(=O)[O-])=C(C[n+]3ccccc3)CS[C@H]12)c1csc(N)n1)C(=O)O [CEFTAZIDIME] | 2000

system: not listed separately; experiment: Ratio of Kcat to Km for Beta-lactamase GES-6 K104, S170 mutant; method in brief: as §1

SMILES | kcat/Km [M⁻¹ s⁻¹]
CO/N=C(\C(=O)N[C@@H]1C(=O)N2C(C(=O)O)=C(COC(C)=O)CS[C@H]12)c1csc(N)n1 [CEFOTAXIME] | 50000
CC1(C)S[C@@H]2[C@H](NC(=O)Cc3ccccc3)C(=O)N2[C@H]1C(=O)O | 420000
CC(C)(O/N=C(\C(=O)N[C@@H]1C(=O)N2C(C(=O)[O-])=C(C[n+]3ccccc3)CS[C@H]12)c1csc(N)n1)C(=O)O [CEFTAZIDIME] | 63000

system: not listed separately; experiment: Ratio of Kcat to Km for Beta-lactamase GES-13 K104, N170 mutant; method in brief: as §1

SMILES | kcat/Km [M⁻¹ s⁻¹]
CO/N=C(\C(=O)N[C@@H]1C(=O)N2C(C(=O)O)=C(COC(C)=O)CS[C@H]12)c1csc(N)n1 [CEFOTAXIME] | 1.09e+06
CC1(C)S[C@@H]2[C@H](NC(=O)Cc3ccccc3)C(=O)N2[C@H]1C(=O)O | 100000
CC(C)(O/N=C(\C(=O)N[C@@H]1C(=O)N2C(C(=O)[O-])=C(C[n+]3ccccc3)CS[C@H]12)c1csc(N)n1)C(=O)O [CEFTAZIDIME] | 130000

system: Escherichia coli; experiment: Antimicrobial activity against Escherichia coli DH5[alpha] transformed with pAC-ges1 plasmid encoding Beta-lactamase GES-1 E104, G170 mutant by Etest method; format: functional

SMILES | MIC [µg/mL]
CO/N=C(\C(=O)N[C@@H]1C(=O)N2C(C(=O)O)=C(COC(C)=O)CS[C@H]12)c1csc(N)n1 [CEFOTAXIME] | 1 (≈ 2.2 µM)
CC(C)(O/N=C(\C(=O)N[C@@H]1C(=O)N2C(C(=O)[O-])=C(C[n+]3ccccc3)CS[C@H]12)c1csc(N)n1)C(=O)O [CEFTAZIDIME] | 8 (≈ 14.6 µM)

system: Escherichia coli; experiment: Antimicrobial activity against Escherichia coli DH5[alpha] transformed with pAC-ges1 plasmid encoding Beta-lactamase GES-7 K104, G170 mutant by Etest method; format: functional

SMILES | MIC [µg/mL]
CO/N=C(\C(=O)N[C@@H]1C(=O)N2C(C(=O)O)=C(COC(C)=O)CS[C@H]12)c1csc(N)n1 [CEFOTAXIME] | 1.5 (≈ 3.29 µM)
CC(C)(O/N=C(\C(=O)N[C@@H]1C(=O)N2C(C(=O)[O-])=C(C[n+]3ccccc3)CS[C@H]12)c1csc(N)n1)C(=O)O [CEFTAZIDIME] | > 256

system: Escherichia coli; experiment: Antimicrobial activity against Escherichia coli DH5[alpha] transformed with pAC-ges1 plasmid encoding Beta-lactamase GES-2 E104, N170 mutant by Etest method; format: functional

SMILES | MIC [µg/mL]
CO/N=C(\C(=O)N[C@@H]1C(=O)N2C(C(=O)O)=C(COC(C)=O)CS[C@H]12)c1csc(N)n1 [CEFOTAXIME] | 0.75 (≈ 1.65 µM)
CC(C)(O/N=C(\C(=O)N[C@@H]1C(=O)N2C(C(=O)[O-])=C(C[n+]3ccccc3)CS[C@H]12)c1csc(N)n1)C(=O)O [CEFTAZIDIME] | 0.5 (≈ 0.915 µM)

system: Escherichia coli; experiment: Antimicrobial activity against Escherichia coli DH5[alpha] transformed with pAC-ges1 plasmid encoding Beta-lactamase GES-6 K104, S170 mutant by Etest method; format: functional

SMILES | MIC [µg/mL]
CO/N=C(\C(=O)N[C@@H]1C(=O)N2C(C(=O)O)=C(COC(C)=O)CS[C@H]12)c1csc(N)n1 [CEFOTAXIME] | 0.125 (≈ 0.274 µM)
CC(C)(O/N=C(\C(=O)N[C@@H]1C(=O)N2C(C(=O)[O-])=C(C[n+]3ccccc3)CS[C@H]12)c1csc(N)n1)C(=O)O [CEFTAZIDIME] | 4 (≈ 7.32 µM)

system: Escherichia coli; experiment: Antimicrobial activity against Escherichia coli DH5[alpha] transformed with pAC-ges1 plasmid encoding Beta-lactamase GES-13 K104, N170 mutant by Etest method; format: functional

SMILES | MIC [µg/mL]
CO/N=C(\C(=O)N[C@@H]1C(=O)N2C(C(=O)O)=C(COC(C)=O)CS[C@H]12)c1csc(N)n1 [CEFOTAXIME] | 3 (≈ 6.59 µM)
CC(C)(O/N=C(\C(=O)N[C@@H]1C(=O)N2C(C(=O)[O-])=C(C[n+]3ccccc3)CS[C@H]12)c1csc(N)n1)C(=O)O [CEFTAZIDIME] | 32 (≈ 58.5 µM)

system: Escherichia coli; experiment: Antimicrobial activity against Escherichia coli DH5[alpha] by Etest method; format: functional

SMILES | MIC [µg/mL]
CO/N=C(\C(=O)N[C@@H]1C(=O)N2C(C(=O)O)=C(COC(C)=O)CS[C@H]12)c1csc(N)n1 [CEFOTAXIME] | 0.032 (≈ 0.0703 µM)
CC(C)(O/N=C(\C(=O)N[C@@H]1C(=O)N2C(C(=O)[O-])=C(C[n+]3ccccc3)CS[C@H]12)c1csc(N)n1)C(=O)O [CEFTAZIDIME] | 0.12 (≈ 0.22 µM)

system: Escherichia coli; experiment: Antimicrobial activity against Escherichia coli DH5[alpha] transformed with pAC-ges1 plasmid encoding Beta-lactamase GES-5 E104, S170 mutant by Etest method; format: functional

SMILES | MIC [µg/mL]
CO/N=C(\C(=O)N[C@@H]1C(=O)N2C(C(=O)O)=C(COC(C)=O)CS[C@H]12)c1csc(N)n1 [CEFOTAXIME] | 0.125 (≈ 0.274 µM)
CC(C)(O/N=C(\C(=O)N[C@@H]1C(=O)N2C(C(=O)[O-])=C(C[n+]3ccccc3)CS[C@H]12)c1csc(N)n1)C(=O)O [CEFTAZIDIME] | 0.75 (≈ 1.37 µM)
